Source: ChEMBL document CHEMBL3351594, “Cytotoxic dimeric epipolythiodiketopiperazines from the ascomycetous fungus Preussia typharum” (J Nat Prod, 2014)
pIC50: −log10 of the molar value. Calls of active or inactive are those of the source. No cut-off for these calls is given here.

Legend:
[1] = test system: MIA PaCa-2; assay: Cytotoxicity against human MIAPaCa2 cells up to 30 uM after 24 hrs by MTT assay; assay type: functional, cell-based
[2] = Cytotoxicity against human MIAPaCa2 cells after 24 hrs by MTT assay; assay type: functional, cell-based; details: MIA PaCa-2, 24 h
[3] = target: mTORC1 (Homo sapiens) (UniProt P42345+Q8N122+Q9BVC4); details: HeLa, 100 nM
[4] = Cytotoxicity against human SKOV3 cells by SRB method; assay type: functional; details: SK-OV-3
How it was run: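 SRB assay in SK-OV-3 cells; percent cell growth per Boyd et al.; GI50, TGI and LC50 fitted from dose–response curves of percent growth; mean ± SE, n = 3 or 4 independent experiments.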

[5] = Cytotoxicity against human P-gp expressing SKOV3-M6/6 cells by SRB assay; assay type: functional
How it was run: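 SRB assay in SK-OV-3/MDR-1-6/6 cells, a single-cell clone of SKOV-3/MDR1 (P-gp). Percent cell growth follows Boyd et al. GI50 was derived from dose–response curves of percent growth. Results are mean ± SE of n = 3 or 4 independent experiments. Relative resistance is calculated against parental SK-OV-3.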

[6] = test system: SK-OV-3; assay: Resistance ratio of GI50 for human P-gp expressing SKOV3-M6/6 cells to GI50 for human SKOV3 cells; assay type: functional
How it was run: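 SRB assay in SK-OV-3 and its P-gp/MDR1 single-cell clone SK-OV-3/MDR-1-6/6; GI50 from percent growth dose–response curves, n = 3 or 4 independent experiments; relative resistance taken as ratio of GI50 in the MDR line to parental.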

mTORC1 (Homo sapiens), sequence (Q8N122 whole entry, looked up, other chains not shown): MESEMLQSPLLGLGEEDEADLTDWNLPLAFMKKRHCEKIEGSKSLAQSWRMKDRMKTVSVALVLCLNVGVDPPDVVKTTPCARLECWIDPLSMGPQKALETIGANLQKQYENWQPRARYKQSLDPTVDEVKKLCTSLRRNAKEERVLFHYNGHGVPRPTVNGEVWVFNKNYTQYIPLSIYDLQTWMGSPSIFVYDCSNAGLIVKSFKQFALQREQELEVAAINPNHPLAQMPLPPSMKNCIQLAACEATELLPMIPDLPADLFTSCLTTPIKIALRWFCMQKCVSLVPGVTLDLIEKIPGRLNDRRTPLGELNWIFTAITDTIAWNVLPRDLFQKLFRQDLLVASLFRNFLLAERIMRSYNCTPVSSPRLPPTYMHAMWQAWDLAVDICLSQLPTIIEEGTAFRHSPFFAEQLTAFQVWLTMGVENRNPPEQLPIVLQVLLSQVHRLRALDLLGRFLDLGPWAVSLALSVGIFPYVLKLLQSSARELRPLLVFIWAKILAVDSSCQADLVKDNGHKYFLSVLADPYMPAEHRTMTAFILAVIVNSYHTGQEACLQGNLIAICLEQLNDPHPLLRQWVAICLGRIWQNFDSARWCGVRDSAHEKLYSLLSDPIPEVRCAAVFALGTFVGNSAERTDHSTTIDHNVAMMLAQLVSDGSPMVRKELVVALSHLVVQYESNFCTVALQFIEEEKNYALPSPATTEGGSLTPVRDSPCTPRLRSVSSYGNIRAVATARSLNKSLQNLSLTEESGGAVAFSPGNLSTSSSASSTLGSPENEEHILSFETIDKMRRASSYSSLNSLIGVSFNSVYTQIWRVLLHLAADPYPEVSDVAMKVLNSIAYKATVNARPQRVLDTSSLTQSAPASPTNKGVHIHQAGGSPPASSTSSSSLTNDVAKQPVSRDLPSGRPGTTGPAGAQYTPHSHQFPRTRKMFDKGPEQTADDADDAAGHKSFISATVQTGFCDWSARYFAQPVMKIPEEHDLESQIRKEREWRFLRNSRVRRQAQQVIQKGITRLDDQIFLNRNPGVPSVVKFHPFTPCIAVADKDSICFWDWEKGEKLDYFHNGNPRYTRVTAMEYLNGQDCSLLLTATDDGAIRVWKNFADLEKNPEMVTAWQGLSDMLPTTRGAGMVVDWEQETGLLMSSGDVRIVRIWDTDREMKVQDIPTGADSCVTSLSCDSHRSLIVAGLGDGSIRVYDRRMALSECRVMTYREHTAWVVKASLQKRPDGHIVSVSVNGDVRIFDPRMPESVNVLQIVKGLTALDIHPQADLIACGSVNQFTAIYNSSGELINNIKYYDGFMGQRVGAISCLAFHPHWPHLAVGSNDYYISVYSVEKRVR
mTORC1 (Homo sapiens), sequence (Q9BVC4 whole entry, looked up, other chains not shown): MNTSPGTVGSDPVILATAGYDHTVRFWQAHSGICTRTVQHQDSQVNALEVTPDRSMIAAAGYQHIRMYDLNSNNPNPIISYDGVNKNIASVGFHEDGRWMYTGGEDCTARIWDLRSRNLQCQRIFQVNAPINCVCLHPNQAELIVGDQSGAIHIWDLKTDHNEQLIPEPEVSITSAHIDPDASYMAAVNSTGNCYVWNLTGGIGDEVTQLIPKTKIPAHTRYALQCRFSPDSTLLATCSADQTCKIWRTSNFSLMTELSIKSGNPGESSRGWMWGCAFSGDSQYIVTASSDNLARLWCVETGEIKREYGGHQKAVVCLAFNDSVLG

SMILES	Activity [1]	pIC50 [2]	further results
CS[C@@]1(C(C)C)C(=O)N2[C@H]3Nc4ccccc4[C@@]3(C34c5ccccc5N(C)[C@H]3N3C(=O)[C@@](CO)(SC)N(C)C(=O)[C@]3(SC)[C@H]4O)[C@H](O)[C@]2(SC)C(=O)N1C (stereo not given in full)	inactive		
CC(C)[C@@]12SS[C@]3(C(=O)N1C)[C@@H](O)[C@]1(C45c6ccccc6N[C@H]4N4C(=O)[C@]6(CO)SS[C@]4(C(=O)N6C)[C@H]5O)c4ccccc4N[C@@H]1N3C2=O (stereo not given in full)		7.47	
CS[C@@]1(C(C)C)C(=O)N2[C@H]3N(C)c4ccccc4[C@@]3(C34c5ccccc5N[C@H]3N3C(=O)[C@@](CO)(SC)N(C)C(=O)[C@]3(SC)[C@H]4O)[C@H](O)[C@]2(SC)C(=O)N1C (stereo not given in full)	inactive		
CO[C@H]1C[C@@H]2CC[C@@H](C)[C@@](O)(O2)C(=O)C(=O)N2CCCC[C@H]2C(=O)O[C@H]([C@H](C)C[C@@H]2CC[C@@H](O)[C@H](OC)C2)CC(=O)[C@H](C)/C=C(\C)[C@@H](O)[C@@H](OC)C(=O)[C@H](C)C[C@H](C)/C=C/C=C/C=C/1C			inhibition [3]: Active
CS[C@@]1(C(C)C)C(=O)N2[C@H]3Nc4ccccc4[C@@]3(C34c5ccccc5N[C@H]3N3C(=O)[C@@](CO)(SC)N(C)C(=O)[C@]3(SC)[C@H]4O)[C@H](O)[C@]2(SC)C(=O)N1C (stereo not given in full)	inactive		
CC(=O)O[C@H]1C(=O)[C@@]2(C)[C@H]([C@H](OC(=O)c3ccccc3)[C@]3(O)C[C@H](OC(=O)[C@H](O)[C@@H](NC(=O)c4ccccc4)c4ccccc4)C(C)=C1C3(C)C)[C@]1(OC(C)=O)CO[C@@H]1C[C@@H]2O [PACLITAXEL]			GI50 [4]: 4.7 nM; GI50 [5]: 600 nM; Ratio [6]: 127
CC(C)[C@@]12SS[C@]3(C(=O)N1C)[C@@H](O)[C@]1(C45c6ccccc6N[C@H]4N4C(=O)[C@@]6(CO)SSSS[C@@]4(C(=O)N6C)[C@H]5O)c4ccccc4N[C@@H]1N3C2=O (stereo not given in full)		8.04	
CC(C)[C@@]12SS[C@]3(C(=O)N1C)[C@@H](O)[C@]1(C45c6ccccc6N[C@H]4N4C(=O)[C@]6(CO)SSSS[C@]4(C(=O)N6C)[C@H]5O)c4ccccc4N[C@@H]1N3C2=O (stereo not given in full)		7.37	
